Measurements as given in publication PMC8958665 (ACS infectious diseases, 2021).
Values after ≈ are worked out from the molar mass of the structure shown. Read-outs that look alike come from different tables or passages of the source.

Key:
K. pneumoniae B9 (KPB9) [1] = assay: Broth microdilution standalone MIC, KPB9; type: cell-based; settings: Klebsiella pneumoniae, read-out: standalone MIC against KPB9
[2] = system: A. baumannii 4106 (AB4106); assay: Broth microdilution colistin potentiation, AB4106; type: cell-based, Acinetobacter baumannii
NF-κB = NF-κB luciferase reporter assay in HEK293 recombinant cells; type: cell-based; settings: Homo sapiens, HEK293, read-out: Inhibition of NF-κB IC50
K. pneumoniae B9 (KPB9) [3] = assay: Broth microdilution colistin potentiation, KPB9; type: cell-based, Klebsiella pneumoniae
[4] = system: A. baumannii 4106 (AB4106); assay: Broth microdilution standalone MIC, AB4106; type: cell-based; settings: Acinetobacter baumannii, read-out: standalone MIC against AB4106
[5] = system: P. aeruginosa strains TRPA161 and TRPA162; assay: Colistin potentiation, colistin-resistant P. aeruginosa strains; type: cell-based, Pseudomonas aeruginosa; settings: no adjuvant
How it was run: (§1)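 Broth microdilution in CAMHB: strains are grown 6 h and diluted to 5 × 10^5 CFU/mL. Test compound is added from DMSO stock, and colistin (from water stock) is serially diluted in the compound-dosed suspension. An undosed aliquot gives the colistin MIC alone. Plates are incubated stationary at 37 °C for 16 h and read at OD600. MIC is 90% growth inhibition versus untreated. Run in duplicate, repeated at least twice.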

[6] = system: colistin-resistant A. baumannii strains; type: cell-based, Acinetobacter baumannii; settings: no adjuvant
[7] = system: colistin-resistant K. pneumoniae strains; assay: Colistin potentiation, panel of colistin-resistant K. pneumoniae strains; type: cell-based, Klebsiella pneumoniae; settings: no adjuvant
How it was run: as §1

AB4106 = assay: MIC in the presence of polymyxin B nonapeptide; type: cell-based, Acinetobacter baumannii; settings: 10 μg/mL

In the case of O=C(Nc1cc(C(F)(F)F)cc(C(F)(F)F)c1)c1cc(Cl)ccc1O [IMD-0354 4, IMD-0354], the MIC (K. pneumoniae B9 (KPB9) [1]) is reported as 50 µM (≈ 19.2 µg/mL), the “AB4106 colistin MIC in the presence of compound” value ([2]; compound at 5 μM, AB4106) is reported as 2 µg/mL and the “AB4106 fold reduction of colistin MIC” value ([2]; compound at 5 μM, vs colistin alone (2048 μg/mL)) is reported as 1024 fold. For the same compound, the IC50 (NF-κB) was 1070 ± 60 nM, the “KPB9 colistin MIC in the presence of compound” value (K. pneumoniae B9 (KPB9) [3]; compound at 5 μM, KPB9) was 0.5 µg/mL and the “KPB9 fold reduction of colistin MIC” value (K. pneumoniae B9 (KPB9) [3]; compound at 5 μM, vs colistin alone (512 μg/mL)) was 1024 fold. It also gave an MIC [4] of 50 µM (≈ 19.2 µg/mL).
In the case of colistin, the “colistin MIC alone” value ([5]; strain TRPA 161) is reported as 1024 µg/mL, the “colistin MIC alone” value ([5]; strain TRPA 162) is reported as 1024 µg/mL and the “AB4106 MIC of colistin alone” value ([2]; no adjuvant) is reported as 2048 µg/mL. For the same compound, the “colistin MIC alone” value ([6]; strain AB 1E4) was >512 µg/mL, the “colistin MIC alone” value ([6]; strain AB 1F9) was >512 µg/mL and the “colistin MIC alone” value ([6]; strain AB 1G2) was >512 µg/mL. For the same compound, the “colistin MIC alone” value ([6]; strain AB 2A8) was >512 µg/mL, the “colistin MIC alone” value ([6]; strain AB 3941) was 1024 µg/mL and the “colistin MIC alone” value ([6]; strain AB 4112) was 2048 µg/mL. The “colistin MIC alone” value ([6]; strain AB 17978 mcr-1) was 64 µg/mL, the “KPB9 MIC of colistin alone” value (K. pneumoniae B9 (KPB9) [3]; no adjuvant) was 512 µg/mL and the “colistin MIC alone” value ([7]; strain KP C3) was 128 µg/mL. The “colistin MIC alone” value ([7]; strain KP E2) was 512 µg/mL, the “colistin MIC alone” value ([7]; strain KP F3) was 128 µg/mL and the “colistin MIC alone” value ([7]; strain KP F9) was 256 µg/mL. For the same compound, the “colistin MIC alone” value ([7]; strain KP F2210291 mcr-1) was 16 µg/mL, the “colistin MIC alone” value ([7]; strain KP H2) was 256 µg/mL and the “colistin MIC alone” value ([7]; strain KP I2) was 512 µg/mL.
With polymyxin B nonapeptide [PMBN] the “toxicity against AB4106” value (AB4106) was “no toxicity”.
